Data as given in ChEMBL document CHEMBL3272149, “Synthesis and antibacterial activity of some derivatives of tolypomycinone. Relationship between structure and activity in ansamycins” (J Med Chem, 1977).
Converted amounts (≈) assume the structure as drawn.

Tests used:
Type in all cases: functional
Staphylococcus aureus = experiment: Antibacterial activity against Staphylococcus aureus 209 P(FDA) assessed as inhibition of visible growth after 24 hrs by serial dilution method
Klebsiella pneumoniae = experiment: Antibacterial activity against Klebsiella pneumoniae Ottaviani assessed as inhibition of visible growth after 24 hrs by serial dilution method
Escherichia coli = experiment: Antibacterial activity against Escherichia coli MC/35 assessed as inhibition of visible growth after 24 hrs by serial dilution method; conditions: MC/35, 24 h
[1] = system: Salmonella enterica subsp. enterica serovar Paratyphi B; experiment: Antibacterial activity against Salmonella paratyphi B 0248 K assessed as inhibition of visible growth after 24 hrs by serial dilution method
Method in brief: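 Broth tube serial dilution in Brain Heart Infusion medium; inoculum 10^6 cells/mL; incubation 24 h at 35 °C; MIC taken as the lowest antibiotic concentration that prevented visible growth.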

Row | Structure (SMILES) | MIC (Staphylococcus aureus) [µg/mL] | MIC (Klebsiella pneumoniae) [µg/mL] | MIC (Escherichia coli) [µg/mL] | MIC [1] [µg/mL]
1 | CO[C@H]1/C=C/O[C@@]2(C)Oc3c(C)c(O)c4c(O)c(cc(O)c4c3C2=O)NC(=O)/C(C)=C\C=C\[C@H](C)[C@H](O)[C@@H](C)[C@@H](O)[C@@H](C)[C@H](OC(C)=O)[C@@H]1C [RIFAMYCIN] | < 0.005 | 100 (≈ 143 µM) | 100 (≈ 143 µM) | 100 (≈ 143 µM)
2 | CO[C@H]1/C=C/O[C@@]2(C)Oc3c(C)c(O)c4c(c3C2=O)C(=O)C(NC2CCCCC2)=C(NC(=O)/C(C)=C\C(=O)[C@@H]2C[C@@H]2[C@H](O)[C@@H](C)[C@@H](O)[C@@H](C)[C@H](OC(C)=O)[C@@H]1C)C4=O | 0.25 (≈ 0.31 µM) | – | – | –
3 | CO[C@H]1/C=C/O[C@@]2(C)Oc3c(C)c(O)c4c(c3C2=O)C(=O)C(NCCNc2ccc([N+](=O)[O-])cn2)=C(NC(=O)/C(C)=C\C(=O)[C@@H]2C[C@@H]2[C@H](O)[C@@H](C)[C@@H](O)[C@@H](C)[C@H](OC(C)=O)[C@@H]1C)C4=O | < 0.025 | > 50 | > 50 | > 50
4 | CO[C@H]1/C=C/O[C@@]2(C)Oc3c(C)c(O)c4c(c3C2=O)C(=O)C(NCc2ccncc2)=C(NC(=O)/C(C)=C\C(=O)[C@@H]2C[C@@H]2[C@H](O)[C@@H](C)[C@@H](O)[C@@H](C)[C@H](OC(C)=O)[C@@H]1C)C4=O | 0.005 (≈ 0.00613 µM) | 100 (≈ 123 µM) | 25 (≈ 30.6 µM) | 12 (≈ 14.7 µM)
5 | COC(CCNC1=C2NC(=O)/C(C)=C\C(=O)[C@@H]3C[C@@H]3[C@H](O)[C@@H](C)[C@@H](O)[C@@H](C)[C@H](OC(C)=O)[C@H](C)[C@@H](OC)/C=C/O[C@@]3(C)Oc4c(C)c(O)c(c(c4C3=O)C1=O)C2=O)OC | 0.005 (≈ 0.00605 µM) | 50 (≈ 60.5 µM) | 25 (≈ 30.2 µM) | 25 (≈ 30.2 µM)
6 | CO[C@H]1/C=C/O[C@@]2(C)Oc3c(C)c(O)c4c(c3C2=O)C(=O)C(NCc2ccsc2)=C(NC(=O)/C(C)=C\C(=O)[C@@H]2C[C@@H]2[C@H](O)[C@@H](C)[C@@H](O)[C@@H](C)[C@H](OC(C)=O)[C@@H]1C)C4=O | < 0.005 | 100 (≈ 122 µM) | 12 (≈ 14.6 µM) | 12 (≈ 14.6 µM)
7 | CO[C@H]1/C=C/O[C@@]2(C)Oc3c(C)c(O)c4c(c3C2=O)C(=O)C(NCCCN(C)C)=C(NC(=O)/C(C)=C\C(=O)[C@@H]2C[C@@H]2[C@H](O)[C@@H](C)[C@@H](O)[C@@H](C)[C@H](OC(C)=O)[C@@H]1C)C4=O | 0.025 (≈ 0.0309 µM) | 50 (≈ 61.7 µM) | 12 (≈ 14.8 µM) | 12 (≈ 14.8 µM)
8 | CO[C@H]1/C=C/O[C@@]2(C)Oc3c(C)c(O)c4c(c3C2=O)C(=O)C(NCCCN2CCC(=O)C2)=C(NC(=O)/C(C)=C\C(=O)[C@@H]2C[C@@H]2[C@H](O)[C@@H](C)[C@@H](O)[C@@H](C)[C@H](OC(C)=O)[C@@H]1C)C4=O | 0.005 (≈ 0.00588 µM) | – | 50 (≈ 58.8 µM) | 25 (≈ 29.4 µM)
9 | COC1/C=C/OC2(C)Oc3c(C)c(O)c4c(c3C2=O)C(=O)C=C(NC(=O)/C(C)=C\C(=O)C2CC2C(O)C(C)C(O)C(C)C(OC(C)=O)C1C)C4=O (stereo not drawn) [TOLYPOMYCINONE] | 0.5 (≈ 0.704 µM) | – | – | –
10 | CNC1=C2NC(=O)C(C)CC(=O)[C@@H]3C[C@@H]3[C@H](O)[C@@H](C)[C@@H](O)[C@@H](C)[C@H](OC(C)=O)[C@H](C)[C@@H](OC)/C=C/O[C@@]3(C)Oc4c(C)c(O)c(c(c4C3=O)C1=O)C2=O (stereo partly drawn) | 0.5 (≈ 0.675 µM) | – | – | –
11 | CO[C@H]1/C=C/O[C@@]2(C)Oc3c(C)c(O)c4c(c3C2=O)C(=O)C(NCc2ccccc2)=C(NC(=O)/C(C)=C\C(=O)[C@@H]2C[C@@H]2[C@H](O)[C@@H](C)[C@@H](O)[C@@H](C)[C@H](OC(C)=O)[C@@H]1C)C4=O | < 0.005 | – | – | –
12 | CO[C@H]1/C=C/O[C@@]2(C)Oc3c(C)c(O)c4c(c3C2=O)C(=O)C(NCc2ccccc2)=C(NC(=O)C(C)(NCc2ccccc2)CC(=O)[C@@H]2C[C@@H]2[C@H](O)[C@@H](C)[C@@H](O)[C@@H](C)[C@H](OC(C)=O)[C@@H]1C)C4=O (stereo partly drawn) | 0.25 (≈ 0.271 µM) | – | – | –
13 | CO[C@H]1/C=C/O[C@@]2(C)Oc3c(C)c(O)c4c(c3C2=O)C(=O)C=C(NC(=O)C(C)CC(=O)[C@@H]2C[C@@H]2[C@H](O)[C@@H](C)[C@@H](O)[C@@H](C)[C@H](OC(C)=O)[C@@H]1C)C4=O (stereo partly drawn) | 0.5 (≈ 0.702 µM) | – | – | –
